In ChEMBL document CHEMBL2417367 (Bioorg Med Chem, 2013):

Tests used:
[1] = test system: MDA-MB-231; assay: Cytotoxicity against human MDA-MB-231 cells after 72 hrs by MTT assay; type: functional, cell-based; conditions: MDA-MB-231, 72 h
In short: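 Cells were grown in MEM with 10% FBS. About 4×10^3 cells per well were seeded and incubated 24 h at 37 °C in 5% CO2. Compounds were then added at set final concentrations for 72 h. MTT (final 5 µg/mL) was added for 4 h at 37 °C, and formazan was dissolved in DMSO and read at 492 nm against a 630 nm reference. Each line was tested three times; IC50 is mean ± SD.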

[2] = test system: A549; assay: Cytotoxicity against human A549 cells after 72 hrs by MTT assay; type: functional, cell-based; conditions: A549, 72 h
[3] = test system: HT-29; assay: cells; conditions: Homo sapiens, HT-29, 72 h
[4] = test system: MKN-45; assay: cells; conditions: Homo sapiens, MKN-45, 72 h
[5] = test system: SMMC-7721; assay: cells; conditions: Homo sapiens, SMMC-7721, 72 h
[6] = test system: NCI-H460; assay: cells; conditions: Homo sapiens, NCI-H460, 72 h
[7] = cells; conditions: Homo sapiens, U-87 MG, 72 h

| Structure (SMILES) | IC50 [3] [nM] | IC50 [4] [nM] | IC50 [5] [nM] | IC50 [6] [nM] | IC50 [7] [nM] | IC50 [1] [nM] | IC50 [2] [nM] |
| --- | --- | --- | --- | --- | --- | --- | --- |
| COc1cc2c(Oc3ccc(NC(=O)N/N=C(\C)c4ccccc4)cc3F)ccnc2cc1OCCCN1CCCCC1 | 200 | 640 | – | – | – | 960 | 160 |
| CC/C(=N\NC(=O)Nc1ccc(Oc2ccnc3cc(OCCCN4CCCCC4)c(OC)cc23)c(F)c1)c1ccccc1 | 330 | 930 | – | – | – | 1100 | 290 |
| COc1cc2c(Oc3ccc(NC(=O)N/N=C/C(C)C)cc3F)ccnc2cc1OCCCN1CCCCC1 | 1100 | 2000 | – | – | – | 2700 | 1900 |
| COc1cc2c(Oc3ccc(NC(=S)N/N=C/c4ccc(F)cc4F)cc3F)ccnc2cc1OCCCN1CCCCC1 | 330 | 680 | – | – | – | 950 | 190 |
| COc1cc2c(Oc3ccc(NC(=S)N/N=C/c4ccco4)cc3F)ccnc2cc1OCCCN1CCCCC1 | 400 | 880 | – | – | – | 1100 | 470 |
| COc1cc2c(Oc3ccc(NC(=O)NNCc4ccc(F)cc4F)cc3F)ccnc2cc1OCCCN1CCC(C)CC1 | 660 | 860 | – | – | – | 1300 | 350 |
| COc1cc2c(Oc3ccc(NC(=O)N/N=C/c4ccccc4)cc3F)ccnc2cc1OCCCN1CCOCC1 | 200 | 670 | – | – | – | 2100 | 350 |
| COc1cc2c(Oc3ccc(NC(=O)N/N=C/c4ccc(OC(F)(F)F)cc4)cc3F)ccnc2cc1OCCCN1CCOCC1 | 1400 | 1200 | – | – | – | 1800 | 880 |
| COc1cc2c(Oc3ccc(NC(=O)N/N=C/c4ccc(C(F)(F)F)cc4)cc3F)ccnc2cc1OCCCN1CCOCC1 | 1100 | 780 | – | – | – | 1100 | 790 |
| COc1cc2c(Oc3ccc(NC(=O)N/N=C/c4ccccc4)cc3F)ccnc2cc1OCCCN1CCC(C)CC1 | 240 | 510 | – | – | – | 930 | 300 |
| COc1cc2c(Oc3ccc(NC(=O)N/N=C/c4ccccc4)cc3F)ccnc2cc1OCCCN1CCCC1 | 440 | 770 | – | – | – | 950 | 420 |
| COc1cc2c(Oc3ccc(NC(=O)N/N=C/c4ccc(F)cc4)cc3F)ccnc2cc1OCCCN1CCCC1 | 220 | 590 | – | – | – | 1300 | 270 |
| COc1cc2c(Oc3ccc(NC(=O)N/N=C/c4ccc(F)c(F)c4)cc3F)ccnc2cc1OCCCN1CCCCC1 | 380 | 710 | – | – | – | 1300 | 270 |
| COc1cc2c(Oc3ccc(NC(=O)N/N=C/c4ccccc4F)cc3F)ccnc2cc1OCCCN1CCCCC1 | 220 | 570 | – | – | – | 920 | 130 |
| COc1cc2c(Oc3ccc(NC(=O)N/N=C/c4ccccc4C#N)cc3F)ccnc2cc1OCCCN1CCCCC1 | 260 | 520 | – | – | – | 610 | 190 |
| COc1cc2c(Oc3ccc(NC(=O)N/N=C/c4cccc([N+](=O)[O-])c4)cc3F)ccnc2cc1OCCCN1CCCCC1 | 320 | 760 | – | – | – | 1000 | 750 |
| COc1cc2c(Oc3ccc(NC(=O)N/N=C/c4ccc([N+](=O)[O-])cc4)cc3F)ccnc2cc1OCCCN1CCCCC1 | 370 | 890 | – | – | – | 1400 | 820 |
| COc1cccc(/C=N/NC(=O)Nc2ccc(Oc3ccnc4cc(OCCCN5CCCCC5)c(OC)cc34)c(F)c2)c1 | 330 | 730 | – | – | – | 1200 | 340 |
| COc1ccc(OC)c(/C=N/NC(=O)Nc2ccc(Oc3ccnc4cc(OCCCN5CCCCC5)c(OC)cc34)c(F)c2)c1 | 590 | 860 | – | – | – | 1500 | 860 |
| COc1cc2c(Oc3ccc(NC(=O)N/N=C/c4c(C)cc(C)cc4C)cc3F)ccnc2cc1OCCCN1CCCCC1 | 700 | 650 | – | – | – | 1100 | 1900 |
| COc1cc2c(Oc3ccc(NC(=O)N/N=C/c4cccnc4)cc3F)ccnc2cc1OCCCN1CCCCC1 | 320 | 790 | – | – | – | 880 | 460 |
| COc1cc2c(Oc3ccc(NC(=O)N/N=C/c4ccco4)cc3F)ccnc2cc1OCCCN1CCCCC1 | 360 | 710 | – | – | – | 910 | 440 |
| COc1cc2c(Oc3ccc(NC(=O)N/N=C/c4ccc[nH]4)cc3F)ccnc2cc1OCCCN1CCCCC1 | 440 | 930 | – | – | – | 1000 | 540 |
| C=CCc1cccc(/C=N/NC(=O)CN2CCN(Cc3ccccc3)CC2)c1O [PAC-1] | 830 | 820 | – | – | – | 4600 | – |

Now those with a lower IC50 [3], led by results:

| IC50 [3] [nM] | IC50 [4] [nM] | IC50 [5] [nM] | IC50 [6] [nM] | IC50 [7] [nM] | Structure (SMILES) | IC50 [1] [nM] | IC50 [2] [nM] |
| --- | --- | --- | --- | --- | --- | --- | --- |
| 140 | 450 | – | – | – | COc1cc2c(Oc3ccc(NC(=S)N/N=C/c4ccccc4[N+](=O)[O-])cc3F)ccnc2cc1OCCCN1CCCCC1 | 830 | 250 |
| 96 | 560 | – | – | – | COc1cc2c(Oc3ccc(NC(=O)N/N=C/c4ccc(F)cc4)cc3F)ccnc2cc1OCCCN1CCOCC1 | 1600 | 200 |
| 160 | 640 | – | – | – | COc1cc2c(Oc3ccc(NC(=O)N/N=C/c4ccc(Cl)cc4)cc3F)ccnc2cc1OCCCN1CCOCC1 | 1200 | 330 |
| 130 | 490 | 330 | 69 | – | COc1cc2c(Oc3ccc(NC(=O)N/N=C/c4ccc(F)cc4)cc3F)ccnc2cc1OCCCN1CCCCC1 | 820 | 89 |
| 180 | 580 | – | – | – | COc1cc2c(Oc3ccc(NC(=O)N/N=C/c4ccccc4)cc3F)ccnc2cc1OCCCN1CCCCC1 | 1000 | 160 |
| 98 | 470 | 410 | 63 | 24 | COc1cc2c(Oc3ccc(NC(=O)N/N=C/c4ccc(Cl)cc4)cc3F)ccnc2cc1OCCCN1CCCCC1 | 940 | 220 |
| 83 | 610 | – | – | – | COc1cc2c(Oc3ccc(NC(=O)N/N=C/c4ccc(F)cc4)cc3F)ccnc2cc1OCCCN1CCC(C)CC1 | 930 | 110 |
| 140 | 620 | – | – | – | COc1cc2c(Oc3ccc(NC(=O)N/N=C/c4ccc(Cl)cc4)cc3F)ccnc2cc1OCCCN1CCC(C)CC1 | 1200 | 170 |
| 180 | 610 | – | – | – | COc1cc2c(Oc3ccc(NC(=O)N/N=C/c4ccc(Cl)cc4)cc3F)ccnc2cc1OCCCN1CCCC1 | 1300 | 410 |
| 190 | 560 | 300 | 77 | 18 | COc1cc2c(Oc3ccc(NC(=O)N/N=C/c4ccc(F)cc4F)cc3F)ccnc2cc1OCCCN1CCCCC1 | 850 | 78 |
| 180 | 490 | – | – | – | COc1cc2c(Oc3ccc(NC(=O)N/N=C/c4ccccc4F)cc3F)ccnc2cc1OCCCN1CCC(C)CC1 | 880 | 220 |
| 160 | 590 | – | – | – | COc1cc2c(Oc3ccc(NC(=O)N/N=C/c4ccccc4C(F)(F)F)cc3F)ccnc2cc1OCCCN1CCCCC1 | 730 | 130 |
| 150 | 480 | – | – | – | COc1cc2c(Oc3ccc(NC(=O)N/N=C/c4ccccc4[N+](=O)[O-])cc3F)ccnc2cc1OCCCN1CCCCC1 | 550 | 190 |
